This note sets out measurements from ChEMBL document CHEMBL2413001, “Exploring pyrimidine-substituted curcumin analogues: design, synthesis and effects on EGFR signaling” (Bioorg Med Chem, 2013).

For assay [1], the system named is HCT-116. As to the kind of experiment: Cytotoxicity against human HCT116 cells assessed as growth inhibition after 48 hrs by resazurin assay. The format is functional, cell-based. To be noted: for IC50: HCT-116, 48 h. Put shortly: (§1)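 HCT116 or HT29 seeded at 2000 cells/well, grown 24 h, then given fresh complete McCoy's 5A (5% FBS, 0.1% DMSO final) containing serial compound concentrations for 48 h. Resazurin was added for 16 h and fluorescence read at ex 544/em 595 nm as a measure of living cells. IC50 was calculated by the Logit approach; values are mean ± SD.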

Assay [2] relates to HT-29. In words: Cytotoxicity against human HT-29 cells assessed as growth inhibition after 48 hrs by resazurin assay. The note with it: for IC50: HT-29, 48 h. The format is functional, cell-based. The procedure, abridged:
as §1
Background: Resazurin is reduced to fluorescent resorufin, in cell work by metabolically active cells.

The subject of assay [3] is HCT-116. In words: Induction of apoptosis in human HCT116 cells assessed as ratio of Bax to Bcl-2 expression at 10 uM after 72 hrs by Western blot analysis relative to control. The format is functional. Put shortly: (§2)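 HCT116 only, seeded at 8 × 10⁴ cells/ml in 15 cm dishes for 24 h, then treated for 72 h at 20 µM or at 5, 10 and 20 µM. Lysed in Triton lysis buffer (pH 7.5) with inhibitors, sonicated, and protein assayed by BCA. Western blots were developed by ECL. Band intensities were normalized to β-actin, as means of three independent experiments; the Bax/Bcl-2 ratio was expressed relative to untreated control.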
(In western blotting, separated proteins are transferred to a membrane and probed.)

Assay [4] has as its system HCT-116. In words: Induction of apoptosis in human HCT116 cells assessed as effect on HSP-70 expression after 72 hrs by Western blot analysis. It is filed as functional, cell-based. Put shortly: as §2
Assay [5] deals with HCT-116. In words: Induction of apoptosis in human HCT116 cells assessed as caspase-3 activation after 72 hrs by Western blot analysis. It is filed as functional, cell-based. Put shortly: as §2
Assay [6] deals with HCT-116. In words: Inhibition of EGFR protein expression in human HCT116 cells after 72 hrs by Western blot analysis. The format is functional, cell-based. Put shortly:
(§3)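 HCT116 or HT29 seeded at 8 × 10⁴ cells/ml in 15 cm dishes for 24 h, then treated for 72 h at 20 µM or at 5, 10 and 20 µM. Whole-cell lysates were made in Tris-HCl/NaCl/Triton buffer with phosphatase and protease inhibitors (pH 7.5), sonicated and cleared at 10,000g; protein was measured by BCA. Blots were blocked in 5% milk/TBST and developed by ECL. P-EGFR(Tyr1068) and total EGFR bands were normalized to β-tubulin, as means of three experiments.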

The subject of assay [7] is HT-29. In words: Cell cycle arrest in human HT-29 cells assessed as accumulation at G0/G1 phase at 5 uM after 24 hrs by flow cytometry relative to control. It is filed as functional, cell-based. Put shortly:
(§4)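 HCT116 or HT29 cells seeded at 4 × 10⁴ cells/ml in 6-well plates and left 24 h to attach, then exposed for 24 h in complete McCoy's 5A (5% FBS) with 0.1% DMSO final, at 5, 10 or 20 µM. Floating and trypsinized cells were pooled, PBS-washed, fixed overnight in 70% ethanol at 4 °C and stained with PI/RNase for 15 min at room temperature. Flow DNA content gave G0/G1, S and G2/M fractions as fold of control, from three independent assays.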
For orientation: A flow cytometer gives signals particle by particle.

Assay [8] addresses Epidermal growth factor receptor (Homo sapiens) (UniProt P00533). In words: Inhibition of EGFR phosphorylation at Tyr1068 residue in human HT-29 cells after 72 hrs by Western blot analysis. It is filed as cell-based. The procedure, abridged:
as §3

The subject of assay [9] is HCT-116. In words: Induction of apoptosis in human HCT116 cells assessed as reduction in Bcl-2 expression after 72 hrs by Western blot analysis. The format is functional, cell-based. Put shortly: as §2
Assay [10] has as its target Epidermal growth factor receptor (Homo sapiens) (UniProt P00533). In words: Inhibition of EGFR signaling in human HCT116 cells assessed as induction of p21 WAF-1/CIP-1 expression at 10 uM after 24 hrs by Western blot analysis relative to control. The format is cell-based. To be noted: HCT-116.
Assay [11] deals with HT-29. In words: Cell cycle arrest in human HT-29 cells assessed as increase in G2/M population at 5 uM after 24 hrs by flow cytometry relative to control. It is filed as functional. Put shortly:
as §4

For assay [12], the system named is HCT-116. In words: Induction of apoptosis in human HCT116 cells assessed as PARP cleavage after 72 hrs by Western blot analysis. It is filed as functional, cell-based. Put shortly: as §2
The subject of assay [13] is HCT-116. In words: Cell cycle arrest in human HCT116 cells assessed as increase in G2/M population at 20 uM after 24 hrs by flow cytometry relative to control. It is filed as functional. Put shortly: as §4
The target in assay [14] is Epidermal growth factor receptor (Homo sapiens) (UniProt P00533). As to the kind of experiment: Inhibition of EGFR signaling in human HCT116 cells assessed as induction of p21 WAF-1/CIP-1 expression at 5 uM after 24 hrs by Western blot analysis relative to control. The note with it: HCT-116. The format is cell-based.
Assay [15] has as its system HCT-116. In words: Cell cycle arrest in human HCT116 cells assessed as increase in G2/M population at 5 uM after 24 hrs by flow cytometry relative to control. It is filed as functional. The procedure, abridged:
as §4

Assay [16] addresses Epidermal growth factor receptor (Homo sapiens) (UniProt P00533). In words: Inhibition of EGFR signaling in human HCT116 cells assessed as effect on CDK2 expression at 5 to 20 uM after 24 hrs by Western blot analysis. The format is cell-based. To be noted: HCT-116.
The target is the same in assay [17]. In words: Inhibition of EGFR signaling in human HCT116 cells assessed as inhibition of cyclin E1 expression after 24 hrs by Western blot analysis. The format is cell-based. To be noted: HCT-116.
For assay [18] the target is unchanged. As to the kind of experiment: Inhibition of EGFR signaling in human HCT116 cells assessed as effect on CDK4 expression at 5 to 20 uM after 24 hrs by Western blot analysis. The note with it: HCT-116. The format is cell-based.
The test system of assay [19] is HCT-116. In words: Cell cycle arrest in human HCT116 cells assessed as accumulation at G0/G1 phase at 5 uM after 24 hrs by flow cytometry relative to control. The format is functional, cell-based. Put shortly:
as §4

The subject of assay [20] is HCT-116. As to the kind of experiment: Induction of apoptosis in human HCT116 cells assessed as ratio of Bax to Bcl-2 expression at 20 uM after 72 hrs by Western blot analysis relative to control. The format is functional. The procedure, abridged: as §2
The subject of assay [21] is HCT-116. In words: Cell cycle arrest in human HCT116 cells assessed as increase in G2/M population at 10 uM after 24 hrs by flow cytometry relative to control. The format is functional. The procedure, abridged:
as §4

In assay [22] the target is Epidermal growth factor receptor (Homo sapiens) (UniProt P00533). As to the kind of experiment: Inhibition of EGFR phosphorylation at Tyr1068 residue in human HCT116 cells after 72 hrs by Western blot analysis. The format is cell-based. To be noted: HCT-116. The procedure, abridged:
as §3

The target is the same in assay [23]. In words: Inhibition of EGFR signaling in human HCT116 cells assessed as induction of p21 WAF-1/CIP-1 expression at 20 uM after 24 hrs by Western blot analysis relative to control. It is filed as cell-based. To be noted: HCT-116.
In assay [24] the test system is HT-29. In words: Inhibition of EGFR protein expression in human HT-29 cells after 72 hrs by Western blot analysis. It is filed as functional, cell-based. Put shortly:
as §3

For assay [25], the system named is HT-29. In words: Cell cycle arrest in human HT-29 cells assessed as increase in G2/M population at 20 uM after 24 hrs by flow cytometry relative to control. The format is functional. The procedure, abridged: as §4
The subject of assay [26] is HCT-116. As to the kind of experiment: Induction of apoptosis in human HCT116 cells assessed as effect on HSP-90 expression after 72 hrs by Western blot analysis. The format is functional, cell-based. The procedure, abridged:
as §2

Assay [27] has as its target Epidermal growth factor receptor (Homo sapiens) (UniProt P00533). In words: Inhibition of EGFR signaling in human HCT116 cells assessed as inhibition of Rb expression after 24 hrs by Western blot analysis. It is filed as cell-based. The note with it: HCT-116.
Assay [28] deals with HCT-116. In words: Induction of apoptosis in human HCT116 cells assessed as increase in Bax expression after 72 hrs by Western blot analysis. The format is functional, cell-based. Put shortly:
as §2

Assay [29] relates to HT-29. In words: Cell cycle arrest in human HT-29 cells assessed as increase in G2/M population at 10 uM after 24 hrs by flow cytometry relative to control. The format is functional. Put shortly: as §4
The target in assay [30] is Epidermal growth factor receptor (Homo sapiens) (UniProt P00533). In words: Inhibition of EGFR signaling in human HCT116 cells assessed as inhibition of cyclin D1 expression after 24 hrs by Western blot analysis. It is filed as cell-based. To be noted: HCT-116.
The test system of assay [31] is HCT-116. As to the kind of experiment: Induction of apoptosis in human HCT116 cells assessed as ratio of Bax to Bcl-2 expression at 5 uM after 72 hrs by Western blot analysis relative to control. The format is functional. Put shortly: as §2

Each structure is given as a SMILES string. Calls of active or inactive are those of the source. The calls are words filed in the database; no cut-off is given here.

Sequence of Epidermal growth factor receptor (Homo sapiens) (P00533 whole entry): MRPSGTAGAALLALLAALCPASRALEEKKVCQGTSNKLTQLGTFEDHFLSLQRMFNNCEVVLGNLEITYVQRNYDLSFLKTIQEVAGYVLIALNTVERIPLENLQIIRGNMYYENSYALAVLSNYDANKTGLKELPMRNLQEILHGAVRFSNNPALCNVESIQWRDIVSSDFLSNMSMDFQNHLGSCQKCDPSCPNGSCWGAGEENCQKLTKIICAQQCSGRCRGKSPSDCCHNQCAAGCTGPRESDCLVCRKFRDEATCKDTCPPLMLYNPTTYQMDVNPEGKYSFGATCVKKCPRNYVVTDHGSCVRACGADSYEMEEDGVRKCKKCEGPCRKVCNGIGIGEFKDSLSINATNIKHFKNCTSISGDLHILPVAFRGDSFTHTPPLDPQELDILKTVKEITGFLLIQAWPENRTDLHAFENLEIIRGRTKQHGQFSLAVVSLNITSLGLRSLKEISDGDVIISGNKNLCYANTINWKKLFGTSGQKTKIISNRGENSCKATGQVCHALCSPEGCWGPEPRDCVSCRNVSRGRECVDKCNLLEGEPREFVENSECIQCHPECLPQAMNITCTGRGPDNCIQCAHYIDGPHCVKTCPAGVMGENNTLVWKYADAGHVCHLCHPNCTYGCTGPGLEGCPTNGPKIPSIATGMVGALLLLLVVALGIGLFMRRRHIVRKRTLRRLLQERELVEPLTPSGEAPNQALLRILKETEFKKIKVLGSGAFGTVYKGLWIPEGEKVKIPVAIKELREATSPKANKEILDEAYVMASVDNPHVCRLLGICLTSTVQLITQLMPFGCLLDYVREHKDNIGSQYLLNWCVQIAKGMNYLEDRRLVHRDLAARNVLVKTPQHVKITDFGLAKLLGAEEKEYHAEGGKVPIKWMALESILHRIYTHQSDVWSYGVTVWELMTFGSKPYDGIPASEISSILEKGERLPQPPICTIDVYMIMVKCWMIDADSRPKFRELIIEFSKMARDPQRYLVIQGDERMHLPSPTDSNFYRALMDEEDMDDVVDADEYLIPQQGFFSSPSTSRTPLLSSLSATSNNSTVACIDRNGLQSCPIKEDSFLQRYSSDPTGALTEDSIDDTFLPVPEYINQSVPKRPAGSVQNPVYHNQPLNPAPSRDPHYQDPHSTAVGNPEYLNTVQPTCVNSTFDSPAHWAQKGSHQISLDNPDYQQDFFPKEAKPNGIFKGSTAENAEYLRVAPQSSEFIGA

The IC50 is the midpoint of a concentration-inhibition curve. Regarding `COc1ccc(/C=C/c2cc(/C=C/c3ccc(OC)c(OC)c3)nc(NCCCO)n2)cc1OC`, the “growth inhibition (GI)” value in assay [1] and in assay [2] was “Dose-dependent effect” each time. The IC50 in assay [1] amounted to 9.9 µM; in [2], 12.8 µM.
Consider `COc1ccc(/C=C/c2cc(/C=C/c3ccc(OC)c(OC)c3)nc(NCCO)n2)cc1OC`, for which the Ratio in assay [3] turned out to be 17; in assay [20] it was 19; in [31], 2.1. The Activity result in assay [4], in [5], in assay [9], in [12], in assay [26] and in assay [28] was “Dose-dependent effect” throughout. In addition, the inhibition entry in assay [6], in assay [8], in assay [17], in assay [22], in assay [24] and in assay [27] was “Dose-dependent effect” in each case. In addition, in [30], the inhibition entry was “Dose-dependent effect”. For the same compound, the result in assay [7] and in assay [19] was Active. Moreover, the “growth inhibition (GI)” value in assay [1] and in [2] was “Dose-dependent effect” in each case. In addition, the IC50 in [1] was determined as 6.2 µM; in [2] it was 7.1 µM. For the same compound, the fold change (FC) in assay [10] came out at 28.6; in assay [11], 1.86; in [13] it was 2.05; in assay [14], 21.4; in assay [15] it was 1.54; in assay [21], 1.78. For the same compound, the fold change (FC) came to 25.7 in assay [23], 2.4 in assay [25] and 1.94 in assay [29]. Further, the inhibition result in assay [16] and in assay [18] was “inactive” in each case.
Regarding `COc1cc(/C=C/c2cc(/C=C/c3cc(OC)c(OC)c(OC)c3)nc(NCCCO)n2)cc(OC)c1OC`, the “growth inhibition (GI)” value in assay [1] and in assay [2] was “Dose-dependent effect” each time. For the same compound, the 50% inhibitory concentration (IC50) in [1] came out at 7.4 µM; in [2], 12.4 µM.
